This note sets out measurements from article PMC7689895 (ACS Omega, 2020).

≈ marks a conversion by molar mass, not a printed value.

The nature of data set [1]: Cytotoxicity test. It counts as cell-based. As to conditions: African green monkey, uninfected Vero cells. The procedure, abridged: (§1)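 Stocks of 50 mg/mL in DMSO, with antibiotic–antimycotic added, were diluted twofold in DMEM. Cells at 2 × 10⁵ cells/mL were grown 24 h at 37 °C under 5% CO₂ to confluence, then exposed 72 h. Morphology was scored daily by inverted microscopy. Viable cells were counted by 0.4% trypan blue exclusion after trypsinisation. CC50 halves OD492 of treated versus untreated uninfected cells. Triplicates.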

In data set [2] the test system is herpes simplex virus type 1 (HSV-1). As to the kind of experiment: Plaque assay for antiviral activity, Vero cells. The following applies: for IC50: Human alphaherpesvirus 1, Vero; for mean % of reduction, herpes simplex virus type-1: nontoxic dose, viral titers 1 × 10^5, 1 × 10^6, 1 × 10^7. It counts as cell-based.
The target of data set [3] is USP7 enzyme (Homo sapiens, UniProt Q93009). As to the kind of experiment: USP7 Inhibitor Screening Assay Kit. It counts as biochemical. As to conditions: for inhibition at 0.1 µg/mL / inhibition at 1 µg/mL / inhibition at 10 µg/mL / inhibition at 100 µg/mL: read-out: inhibition percentage against USP7. The procedure, abridged: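 Human recombinant USP7 from a commercial kit was stabilised with DTT and used at 0.4 ng/µL. Ub-AMC substrate was diluted 400-fold in 1× assay buffer, test compound or inhibitor buffer was added, and the enzyme started the reaction. After 30 min at room temperature with rotation, fluorescence was read at 360 nm excitation and 460 nm emission, minus blank.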
USP7 enzyme, sequence (Q93009 whole entry): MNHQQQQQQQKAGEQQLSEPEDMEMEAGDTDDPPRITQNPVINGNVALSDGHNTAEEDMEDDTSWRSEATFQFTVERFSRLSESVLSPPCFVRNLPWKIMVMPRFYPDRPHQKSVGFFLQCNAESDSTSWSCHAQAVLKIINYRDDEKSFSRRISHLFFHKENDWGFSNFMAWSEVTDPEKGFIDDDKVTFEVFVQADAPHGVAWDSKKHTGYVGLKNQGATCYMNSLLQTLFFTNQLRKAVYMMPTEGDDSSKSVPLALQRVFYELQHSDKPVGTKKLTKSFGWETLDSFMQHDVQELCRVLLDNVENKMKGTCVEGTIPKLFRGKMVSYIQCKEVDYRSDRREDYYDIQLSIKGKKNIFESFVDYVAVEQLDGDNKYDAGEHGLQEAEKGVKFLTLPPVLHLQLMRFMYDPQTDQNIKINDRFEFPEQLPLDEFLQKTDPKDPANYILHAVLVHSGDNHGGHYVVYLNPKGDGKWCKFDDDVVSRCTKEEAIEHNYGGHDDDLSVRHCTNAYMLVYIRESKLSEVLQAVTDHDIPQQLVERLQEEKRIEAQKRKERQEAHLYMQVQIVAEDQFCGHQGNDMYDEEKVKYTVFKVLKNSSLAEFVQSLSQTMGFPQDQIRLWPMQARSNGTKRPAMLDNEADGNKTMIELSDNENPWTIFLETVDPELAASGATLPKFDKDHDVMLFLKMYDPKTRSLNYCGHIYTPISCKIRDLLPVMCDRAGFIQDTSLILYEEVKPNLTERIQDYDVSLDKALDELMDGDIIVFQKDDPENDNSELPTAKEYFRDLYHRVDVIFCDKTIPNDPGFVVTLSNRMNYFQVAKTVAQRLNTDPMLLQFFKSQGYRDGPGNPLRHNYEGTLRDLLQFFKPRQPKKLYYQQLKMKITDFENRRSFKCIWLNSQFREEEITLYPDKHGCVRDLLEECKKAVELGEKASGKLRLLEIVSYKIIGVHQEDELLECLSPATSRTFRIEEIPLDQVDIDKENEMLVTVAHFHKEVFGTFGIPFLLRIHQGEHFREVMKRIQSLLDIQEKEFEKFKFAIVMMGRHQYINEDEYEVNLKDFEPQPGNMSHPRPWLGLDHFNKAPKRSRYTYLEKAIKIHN

In data set [4] the test system is Vero. As to the kind of experiment: Cytotoxicity test. Format: cell-based. The following applies: Vero cell line. The procedure, abridged: as §1
Data set [5] deals with FRHK-4. As to the kind of experiment: Cytotoxicity test. Format: cell-based. As to conditions: FRHK-4 cell line. The procedure, abridged: as §1
Data set [6] relates to HCVcc genotype 4. Kind of data set: Antiviral bioassay against ED-43/SG-Feo. Format: cell-based, hepatitis C virus genotype 4a. The following applies: for mean % of reduction, HCVcc genotype 4: nontoxic dose, viral titers 1 × 10^5, 1 × 10^6, 1 × 10^7.
For data set [7], the system named is Huh 7.5. As to the kind of experiment: Cytotoxicity test. It counts as cell-based. The following applies: Huh 7.5 cell line. The procedure, abridged:
as §1

Data set [8] concerns adenovirus type 7 (HAdV7). Kind of data set: Plaque assay for antiviral activity, Hep-2 cells. Format: cell-based. As to conditions: for mean % of reduction, adenovirus type 7: nontoxic dose, viral titers 1 × 10^5, 1 × 10^6, 1 × 10^7. Put shortly: (§2)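 Nontoxic dilutions were mixed 1:1 (100 µL each) with virus (10⁵–10⁷) for 0.5 h at 37 °C. Tenfold dilutions were plated on Hep-2 (HAdV7), FRHK-4 (HAV HM175) or BGM (CBV4), adsorbed 1 h at 37 °C under 5% CO₂, and overlaid with 2× DMEM plus 1% agarose. Plaques were fixed with formalin, stained with crystal violet and counted as pfu/mL. IC50 is the half-maximal plaque reduction; SI = CC50/IC50. Triplicates.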

The subject of data set [9] is coxsackievirus B4 (CBV4). Kind of data set: Plaque assay for antiviral activity, BGM cells. It counts as cell-based. The following applies: for SI: CC50/IC50 ratio; for mean % of reduction, coxsackievirus B4: nontoxic dose, viral titers 1 × 10^5, 1 × 10^6, 1 × 10^7. The procedure, abridged: as §2
The subject of data set [10] is Hep-2. Kind of data set: Cytotoxicity test. It counts as cell-based. The following applies: Hep-2 cell line. The procedure, abridged: as §1
Data set [11] has as its system hepatitis A virus (HAV) HM175. As to the kind of experiment: Plaque assay for antiviral activity, FRHK-4 cells. Format: cell-based. The following applies: for mean % of reduction, hepatitis A virus HM175: nontoxic dose, viral titers 1 × 10^5, 1 × 10^6, 1 × 10^7. Put shortly:
as §2

Data set [12] relates to BGM. As to the kind of experiment: Cytotoxicity test. Format: cell-based. As to conditions: for nontoxic dose: BGM cell line. Put shortly: as §1
Data set [13] is described as follows: Cytotoxicity test. It counts as cell-based. As to conditions: rhesus monkey, uninfected FRHK-4 cells. Put shortly: as §1
Data set [14] can be described thus: Cytotoxicity test. Format: cell-based. The following applies: human, uninfected Huh 7.5 cells. Put shortly: as §1
Data set [15] in a line: Cytotoxicity test. The following applies: human, uninfected Hep-2 cells. It counts as cell-based. The procedure, abridged: as §1
Data set [16] in a line: Cytotoxicity test. It counts as cell-based. The following applies: African green monkey, uninfected BGM cells. The procedure, abridged: as §1

As a reminder, the CC50 is the concentration that lowers cell viability or growth by half. Low values mean harm at low concentration, high ones better tolerance by the cells. For orientation: IC50 means the midpoint of a concentration-inhibition curve. High values mean weaker potency in that assay, low ones greater potency in that assay. For orientation: inhibition means the share of the control response that was lost under treatment.

The compound `Nc1nc2c(ncn2COCCO)c(=O)[nH]1` [acyclovir, reference compound] returned a cytotoxic concentration (CC50) in data set [1] of 2.8 µg/mL (≈ 12.4 µM). This compound also returned a 50% inhibitory concentration (IC50) in data set [2] of 0.7 µg/mL (≈ 3.11 µM). Further, in [3], the IC50 is 11 µM, the inhibition at 0.1 µg/mL is 18.7%, the inhibition at 1 µg/mL came out at 35% and the inhibition at 10 µg/mL amounted to 71.7%. Besides, the inhibition at 100 µg/mL in data set [3] amounted to 84.5%.
Consider `O=c1c(-c2nc3ccccc3s2)cc2c(n1NS(=O)(=O)c1ccccc1)CCCC2` [compound 7a], for which the nontoxic dose in data set [4] worked out at 110 µg/mL; in [5] it was 110 µg/mL; in [7] it was 100 µg/mL; in data set [10], 110 µg/mL; in data set [12], 110 µg/mL. In addition, the “mean % of reduction, herpes simplex virus type-1” value in data set [2] is 40.0%. The “mean % of reduction, HCVcc genotype 4” value in data set [6] was 30.0%. For the same compound, the “mean % of reduction, adenovirus type 7” value in data set [8] is 10.0%. Besides, the SI in data set [9] (Coxsackievirus B4) was 2.95. In addition, in data set [9] (Coxsackievirus B4), the half-maximal inhibitory concentration (IC50) was 88 µg/mL (≈ 201 µM). Besides, the “mean % of reduction, hepatitis A virus HM175” value in data set [11] was 30.0%. Besides, the CC50 in data set [12] (uninfected host cells, section Coxsackievirus B4) was 260 µg/mL (≈ 594 µM).
`O=c1c(-c2nc3ccccc3s2)cc2c(n1NS(=O)(=O)c1ccc(Cl)cc1)CCCC2` [compound 7b]: the nontoxic dose in data set [4], in data set [5], in data set [7], in data set [10] and in data set [12] was 130 µg/mL each time. The “mean % of reduction, herpes simplex virus type-1” value in data set [2] is on record as “- ^a”.
For the compound `N#Cc1cc(-c2nc3ccccc3s2)c(=O)n(NS(=O)(=O)c2ccccc2)c1N` [compound 13a, N-(6-Amino-3-(benzo[d]thiazole-2-yl)-5-cyano-2-oxopyridine-1(2H)-yl)benzensulfonamide], the nontoxic dose in data set [4] is 110 µg/mL; in data set [5], 110 µg/mL; in data set [7], 100 µg/mL; in data set [10] it was 110 µg/mL; in data set [12], 100 µg/mL. For the same compound, the CC50 in data set [1] is 280 µg/mL (≈ 661 µM); in data set [13] it was 260 µg/mL (≈ 614 µM); in data set [14], 260 µg/mL (≈ 614 µM); in [15], 270 µg/mL (≈ 638 µM); in data set [16], 240 µg/mL (≈ 567 µM). The SI worked out at 3.73 in [2] (CC50/IC50 ratio, Herpes Simplex Virus); 3.09 in data set [6] (CC50/IC50 ratio, HCVcc Genotype 4); 2.45 in [8] (CC50/IC50 ratio, Adenovirus Type 7); 2.86 in [9] (Coxsackievirus B4); 2.89 in data set [11] (CC50/IC50 ratio, Hepatitis A Virus HM175). Besides, the 50% inhibitory concentration (IC50) is 75 µg/mL (≈ 177 µM) in [2]; 11.3 µM in data set [3]; 90 µg/mL (≈ 213 µM) in [11] (Hepatovirus A, FRhK-4). Further, in data set [6], the “mean % of reduction, HCVcc genotype 4” value is recorded as 56.7%. The “mean % of reduction, adenovirus type 7” value in data set [8] is listed as 50%. Also, the inhibition at 0.1 µg/mL in [3] amounted to 11.8%. Further, the inhibition at 1 µg/mL in data set [3] was determined as 35.8%. The inhibition at 10 µg/mL in data set [3] is 54%. For the same compound, in data set [3], the inhibition at 100 µg/mL was determined as 81.5%. Moreover, the “mean % of reduction, hepatitis A virus HM175” value in [11] worked out at 60%.
As to `N#Cc1cc(-c2nc3ccccc3s2)c(=O)n(NS(=O)(=O)c2ccc(Cl)cc2)c1N` [compound 13b, N-(6-Amino-3-(benzo[d]thiazole-2-yl)-5-cyano-2-oxopyridine-1(2H)-yl)-4-chlorobenzensulfonamide], the nontoxic dose in data set [4], in data set [5], in [7], in data set [10] and in [12] was 100 µg/mL in each case. Also, in data set [2], the “mean % of reduction, herpes simplex virus type-1” value is 26.7%. Also, in data set [6], the “mean % of reduction, HCVcc genotype 4” value was 26.7%. In data set [8], the “mean % of reduction, adenovirus type 7” value is on record as 16.7%. In data set [9], the “mean % of reduction, coxsackievirus B4” value stood at 30.0%. Moreover, in [11], the “mean % of reduction, hepatitis A virus HM175” value came to 26.7%.
On to `Cc1ccc(S(=O)(=O)Nn2c(N)c(C#N)cc(-c3nc4ccccc4s3)c2=O)cc1` [compound 13c, N-(6-Amino-3-(benzo[d]thiazole-2-yl)-5-cyano-2-oxopyridine-1(2H)-yl)-4-methylbenzensulfonamide], for which the nontoxic dose in data set [4] came out at 110 µg/mL; in data set [5], 110 µg/mL; in [7], 100 µg/mL; in [10] it was 110 µg/mL; in data set [12], 110 µg/mL. Further, the “mean % of reduction, herpes simplex virus type-1” value in data set [2] came to 10.0%. Further, in data set [6], the “mean % of reduction, HCVcc genotype 4” value stood at 10.0%. Moreover, the “mean % of reduction, adenovirus type 7” value in data set [8] came out at 3.3%. The “mean % of reduction, coxsackievirus B4” value in [9] is given as 10.0%. Further, in data set [11], the “mean % of reduction, hepatitis A virus HM175” value came out at 6.7%.
For `CCOC(=O)c1cc(-c2nc3ccccc3s2)c(=O)n(NS(=O)(=O)c2ccc(C)cc2)c1N` [compound 13f, Ethyl-2-amino-5-(benzo[d]thiazole-2-yl)-1-(4-methylphenylsulfonamido)-6-Oxo-1,6-dihydropyridine-3-carboxylate], the nontoxic dose in data set [4] amounted to 140 µg/mL; in [5], 140 µg/mL; in data set [7], 140 µg/mL; in [10] it was 140 µg/mL; in [12], 130 µg/mL. Moreover, the “mean % of reduction, herpes simplex virus type-1” value in data set [2] is 23.3%. Moreover, the “mean % of reduction, HCVcc genotype 4” value in [6] worked out at 20.0%. In addition, the “mean % of reduction, adenovirus type 7” value in data set [8] came to 16.7%. Also, the “mean % of reduction, coxsackievirus B4” value in data set [9] is recorded as 20.0%. The “mean % of reduction, hepatitis A virus HM175” value in [11] was 20.0%.
